The source of these data is ChEMBL document CHEMBL1926530, “Novel pyrazolo[1,5-a]pyridines as p110α-selective PI3 kinase inhibitors: Exploring the benzenesulfonohydrazide SAR” (Bioorg Med Chem, 2012).

In experiment [1] the target is Phosphatidylinositol 4,5-bisphosphate 3-kinase catalytic subunit beta isoform (Homo sapiens, UniProt P42338). In words: Inhibition of recombinant PI3K p110beta using L-alpha-phosphatidylinositol as substrate and [gamma33P]ATP after 60 mins by thin layer chromatographic technique. The method, boiled down: (§1)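 In-house recombinant enzyme (0.1 µg) with L-α-phosphatidylinositol in 40 mM Tris-HCl pH 7.4, 200 mM NaCl, 1 mM EDTA; DMSO 1% final. Started with 5 mM MgCl₂, 100 µM ATP plus [γ-³³P]ATP; 1 h at room temperature, stopped with 1 M HCl. Lipids extracted, separated by TLC, phosphorimaged. Nine inhibitor concentrations; two experiments, IC50 averaged.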

Experiment [2] in a line: Cytotoxicity against human NZOV9 cells harboring PI3K p110alpha Y1021C mutant assessed as inhibition of [3H]thymidine incorporation measured after 5 days. The format is functional, cell-based. The essentials:
(§2)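 Early-passage lines grown in α-MEM with insulin, transferrin, selenite and 5% FBS. Wells seeded with 1000 cells; inhibitor in dilution steps up to a maximum of 20. Five days under 5% O₂/5% CO₂/90% N₂, ³H-thymidine added for the last 6 h. Duplicates per dose; fit y = y₀ + ae^−bx; IC50 = 50% reduction in incorporation.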
(Uptake of a labelled nucleoside into DNA is a usual measure of proliferation.)

In experiment [3] the target is T1, Phosphatidylinositol 4,5-bisphosphate 3-kinase catalytic subunit delta isoform (Homo sapiens, UniProt O00329).
T1 sequence (O00329 whole entry): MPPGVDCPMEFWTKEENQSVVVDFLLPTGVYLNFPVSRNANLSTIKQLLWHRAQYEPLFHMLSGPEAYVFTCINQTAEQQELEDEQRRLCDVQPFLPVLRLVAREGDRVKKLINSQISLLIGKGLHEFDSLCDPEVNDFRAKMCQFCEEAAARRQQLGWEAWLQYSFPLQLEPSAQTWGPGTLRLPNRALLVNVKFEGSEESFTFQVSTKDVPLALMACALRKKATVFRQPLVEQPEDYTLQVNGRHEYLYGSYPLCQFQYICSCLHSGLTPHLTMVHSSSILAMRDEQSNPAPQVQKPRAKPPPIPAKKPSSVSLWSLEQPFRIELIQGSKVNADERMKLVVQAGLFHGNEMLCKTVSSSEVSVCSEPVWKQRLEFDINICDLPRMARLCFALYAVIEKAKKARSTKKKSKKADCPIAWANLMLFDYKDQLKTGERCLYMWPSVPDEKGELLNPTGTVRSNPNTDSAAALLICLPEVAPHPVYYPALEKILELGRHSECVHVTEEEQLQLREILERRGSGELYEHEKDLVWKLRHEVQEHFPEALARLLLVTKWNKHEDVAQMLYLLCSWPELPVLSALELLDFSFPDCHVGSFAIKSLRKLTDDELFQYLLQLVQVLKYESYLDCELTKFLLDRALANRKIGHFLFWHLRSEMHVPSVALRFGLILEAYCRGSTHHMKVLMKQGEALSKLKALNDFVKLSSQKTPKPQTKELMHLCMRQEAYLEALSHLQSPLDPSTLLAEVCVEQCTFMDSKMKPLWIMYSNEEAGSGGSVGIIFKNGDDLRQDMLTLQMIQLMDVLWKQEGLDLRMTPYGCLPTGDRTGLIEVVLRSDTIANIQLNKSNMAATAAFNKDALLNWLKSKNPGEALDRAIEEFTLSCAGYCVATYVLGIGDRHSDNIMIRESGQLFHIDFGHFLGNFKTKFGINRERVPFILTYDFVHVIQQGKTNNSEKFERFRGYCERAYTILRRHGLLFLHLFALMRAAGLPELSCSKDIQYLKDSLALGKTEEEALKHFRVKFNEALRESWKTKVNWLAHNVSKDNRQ
In words: Inhibition of recombinant PI3K p110delta using L-alpha-phosphatidylinositol as substrate and [gamma33P]ATP after 60 mins by thin layer chromatographic technique. The essentials: as §1

The target of experiment [4] is Phosphatidylinositol 4,5-bisphosphate 3-kinase catalytic subunit alpha isoform (Homo sapiens, UniProt P42336). In words: Inhibition of recombinant PI3K p110alpha using L-alpha-phosphatidylinositol as substrate and [gamma33P]ATP after 60 mins by thin layer chromatographic technique. The essentials:
as §1

Experiment [5] in a line: Cytotoxicity against human NZB5 cells assessed as inhibition of [3H]thymidine incorporation measured after 5 days. The experiment is classed as functional, cell-based. The method, boiled down:
as §2

Sequence of Phosphatidylinositol 4,5-bisphosphate 3-kinase catalytic subunit alpha isoform (P42336 whole entry, canonical isoform): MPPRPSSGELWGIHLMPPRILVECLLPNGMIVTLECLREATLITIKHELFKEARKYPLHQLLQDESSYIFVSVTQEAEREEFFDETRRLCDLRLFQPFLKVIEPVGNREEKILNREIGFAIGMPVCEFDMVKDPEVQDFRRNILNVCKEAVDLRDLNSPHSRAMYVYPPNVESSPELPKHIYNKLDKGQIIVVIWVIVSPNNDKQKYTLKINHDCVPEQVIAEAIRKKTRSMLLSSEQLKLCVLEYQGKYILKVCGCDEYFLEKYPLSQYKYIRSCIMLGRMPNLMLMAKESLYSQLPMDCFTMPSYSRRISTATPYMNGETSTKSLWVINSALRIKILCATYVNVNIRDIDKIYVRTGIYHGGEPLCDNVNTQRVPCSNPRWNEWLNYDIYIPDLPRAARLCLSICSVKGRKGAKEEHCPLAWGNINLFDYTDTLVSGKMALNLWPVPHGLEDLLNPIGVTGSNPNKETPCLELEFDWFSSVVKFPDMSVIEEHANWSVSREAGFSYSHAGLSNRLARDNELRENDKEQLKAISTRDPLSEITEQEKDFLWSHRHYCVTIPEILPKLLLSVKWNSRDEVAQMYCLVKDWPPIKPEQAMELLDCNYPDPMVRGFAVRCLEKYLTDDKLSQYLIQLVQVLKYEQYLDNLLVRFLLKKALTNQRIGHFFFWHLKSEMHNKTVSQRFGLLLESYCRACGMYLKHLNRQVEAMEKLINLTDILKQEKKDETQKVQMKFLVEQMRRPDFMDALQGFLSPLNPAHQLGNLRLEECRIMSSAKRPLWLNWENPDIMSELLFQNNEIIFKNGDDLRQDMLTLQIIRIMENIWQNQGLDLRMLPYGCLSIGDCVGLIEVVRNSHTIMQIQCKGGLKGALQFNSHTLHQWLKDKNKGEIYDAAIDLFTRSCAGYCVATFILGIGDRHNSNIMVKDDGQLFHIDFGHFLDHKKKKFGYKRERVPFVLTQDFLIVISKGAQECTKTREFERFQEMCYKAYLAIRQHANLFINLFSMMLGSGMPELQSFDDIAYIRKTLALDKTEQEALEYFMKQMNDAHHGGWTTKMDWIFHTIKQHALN
Sequence of Phosphatidylinositol 4,5-bisphosphate 3-kinase catalytic subunit beta isoform (P42338 whole entry, canonical isoform): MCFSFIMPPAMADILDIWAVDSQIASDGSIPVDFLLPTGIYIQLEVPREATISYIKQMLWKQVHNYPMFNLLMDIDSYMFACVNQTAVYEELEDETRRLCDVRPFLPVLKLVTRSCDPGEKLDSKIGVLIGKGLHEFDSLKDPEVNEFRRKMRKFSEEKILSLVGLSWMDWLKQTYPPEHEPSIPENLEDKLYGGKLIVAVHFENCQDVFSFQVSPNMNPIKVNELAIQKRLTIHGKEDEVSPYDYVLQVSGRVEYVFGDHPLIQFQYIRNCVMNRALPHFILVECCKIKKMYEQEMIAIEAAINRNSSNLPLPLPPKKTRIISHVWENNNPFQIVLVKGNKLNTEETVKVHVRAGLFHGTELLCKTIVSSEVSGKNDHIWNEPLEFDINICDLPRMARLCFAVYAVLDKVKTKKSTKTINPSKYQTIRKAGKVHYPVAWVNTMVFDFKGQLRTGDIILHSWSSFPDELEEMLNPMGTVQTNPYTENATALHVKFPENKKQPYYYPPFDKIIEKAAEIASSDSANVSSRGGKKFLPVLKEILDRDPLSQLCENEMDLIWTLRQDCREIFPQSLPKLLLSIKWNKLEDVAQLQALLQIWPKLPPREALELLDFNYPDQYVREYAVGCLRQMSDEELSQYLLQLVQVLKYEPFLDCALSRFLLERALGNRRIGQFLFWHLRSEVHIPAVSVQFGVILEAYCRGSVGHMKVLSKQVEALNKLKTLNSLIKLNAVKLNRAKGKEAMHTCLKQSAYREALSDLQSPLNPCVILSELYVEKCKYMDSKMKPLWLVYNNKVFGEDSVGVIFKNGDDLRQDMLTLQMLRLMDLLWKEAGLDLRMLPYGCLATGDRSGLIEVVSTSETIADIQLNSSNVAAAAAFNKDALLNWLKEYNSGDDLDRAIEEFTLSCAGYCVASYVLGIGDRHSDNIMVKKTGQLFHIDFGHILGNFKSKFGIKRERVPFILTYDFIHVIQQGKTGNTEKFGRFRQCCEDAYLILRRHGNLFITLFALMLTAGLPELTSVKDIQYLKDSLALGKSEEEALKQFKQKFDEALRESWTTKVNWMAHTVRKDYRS

As to `CN(/N=C/c1cnn2ccc(C#N)cc12)S(=O)(=O)c1cccc([N+](=O)[O-])c1`, the IC50 (in general, the midpoint of a concentration-inhibition curve) in experiment [1] worked out at 1200 nM; in experiment [2] it was 690 nM; in experiment [3], 410 nM; in experiment [4] it was 36 nM; in experiment [5], 380 nM.
On to `Cc1ccc([N+](=O)[O-])cc1S(=O)(=O)N(CCN1CCOCC1)/N=C/c1cnn2ccc(C#N)cc12`, for which the IC50 in experiment [1] stood at 230 nM; in experiment [2], 540 nM; in experiment [3], 10 nM; in experiment [4], 4.5 nM; in experiment [5], 500 nM.
On the same counts, the results for `Cc1ccc(C(=O)O)cc1S(=O)(=O)N(C)/N=C/c1cnn2ccc(C#N)cc12` are more than 1000 nM, more than 20000 nM, more than 1000 nM, more than 1000 nM and more than 20000 nM.
On the same counts, the results for `CC(C)c1ccc([N+](=O)[O-])cc1S(=O)(=O)N(C)/N=C/c1cnn2ccc(C#N)cc12` are 300 nM, 260 nM, 39 nM, 1.8 nM and 180 nM.
The corresponding values for `CC(=O)Nc1ccc(C)c(S(=O)(=O)N(C)/N=C/c2cnn3ccc(C#N)cc23)c1` are more than 1000 nM, more than 20000 nM, more than 1000 nM, more than 1000 nM and more than 20000 nM.
Turning to `CN(/N=C/c1cnn2ccc(C#N)cc12)S(=O)(=O)c1cc([N+](=O)[O-])ccc1Cl`, the IC50 in experiment [1] was 64 nM; in experiment [2], 350 nM; in experiment [3], 24 nM; in experiment [4] it was 0.5 nM; in experiment [5] it was 880 nM.
On the same counts, the results for `Cc1cc([N+](=O)[O-])ccc1S(=O)(=O)N(C)/N=C/c1cnn2ccc(C#N)cc12` are more than 1000 nM, more than 20000 nM, more than 1000 nM, 65 nM and more than 20000 nM.
On the same counts, the results for `COC(=O)c1ccc(C)c(S(=O)(=O)N(C)/N=C/c2cnn3ccc(C#N)cc23)c1` are more than 1000 nM, 1900 nM, 400 nM, 990 nM and 2400 nM.
The corresponding values for `Cc1ccc([N+](=O)[O-])cc1C(=O)N(C)/N=C/c1cnn2ccc(C#N)cc12` are 68 nM, more than 20000 nM, 8.6 nM, 17 nM and more than 20000 nM.
Turning to `Cc1ccc(Cl)cc1S(=O)(=O)N(C)/N=C/c1cnn2ccc(C#N)cc12`, the IC50 came to 360 nM in experiment [1]; 540 nM in experiment [2]; 230 nM in experiment [3]; 13 nM in experiment [4]; 670 nM in experiment [5].
For `Cc1ccccc1S(=O)(=O)N(C)/N=C/c1cnn2ccc(C#N)cc12`, the IC50 was more than 1000 nM in experiment [1]; 12000 nM in experiment [2]; 2000 nM in experiment [3]; 700 nM in experiment [4]; more than 20000 nM in experiment [5].
On the same counts, the results for `Cc1c([N+](=O)[O-])cccc1S(=O)(=O)N(C)/N=C/c1cnn2ccc(C#N)cc12` are more than 1000 nM, more than 20000 nM, more than 1000 nM, more than 1000 nM and more than 20000 nM.
The corresponding values for `CCc1ccc([N+](=O)[O-])cc1S(=O)(=O)N(C)/N=C/c1cnn2ccc(C#N)cc12` are 280 nM, 80 nM, 13 nM, 1.5 nM and 170 nM.
Turning to `CN(/N=C/c1cnn2ccc(C#N)cc12)S(=O)(=O)c1cc([N+](=O)[O-])ccc1F`, the IC50 was 44 nM in experiment [1]; 400 nM in experiment [2]; 120 nM in experiment [3]; 4.7 nM in experiment [4]; 480 nM in experiment [5].
`Cc1cccc([N+](=O)[O-])c1S(=O)(=O)N(C)/N=C/c1cnn2ccc(C#N)cc12`: the IC50 in experiment [1] was determined as 340 nM; in experiment [2] it was 7600 nM; in experiment [3], 100 nM; in experiment [4], 14 nM; in experiment [5], 3700 nM.
Regarding `Cc1ccc(S(C)(=O)=O)cc1S(=O)(=O)N(C)/N=C/c1cnn2ccc(C#N)cc12`, the IC50 was determined as 830 nM in experiment [1]; 620 nM in experiment [2]; 200 nM in experiment [3]; 350 nM in experiment [4]; 500 nM in experiment [5].
On the same counts, the results for `Cc1ccc(NC(=O)C(F)(F)F)cc1S(=O)(=O)N(C)/N=C/c1cnn2ccc(C#N)cc12` are more than 1000 nM, 9100 nM, more than 1000 nM, more than 1000 nM and 2300 nM.
The corresponding values for `Cc1ccc([N+](=O)[O-])cc1S(=O)(=O)N(CCN(C)C)/N=C/c1cnn2ccc(C#N)cc12` are 490 nM, 390 nM, 180 nM, 77 nM and 360 nM.
Turning to `Cc1ccc(F)cc1S(=O)(=O)N(C)/N=C/c1cnn2ccc(C#N)cc12`, the IC50 in experiment [1] was 550 nM; in experiment [2], 14000 nM; in experiment [3] it was 310 nM; in experiment [4] it was 55 nM; in experiment [5] it was more than 20000 nM.
For the molecule `Cc1ccc(C#N)cc1S(=O)(=O)N(C)/N=C/c1cnn2ccc(C#N)cc12`, the IC50 in experiment [1] was 130 nM; in experiment [2], 210 nM; in experiment [3], 59 nM; in experiment [4] it was 2.4 nM; in experiment [5], 280 nM.
On the same counts, the results for `CCN(CC)CCN(/N=C/c1cnn2ccc(C#N)cc12)S(=O)(=O)c1cc([N+](=O)[O-])ccc1C` are more than 1000 nM, 1700 nM, 110 nM, 82 nM and 3500 nM.
The corresponding values for `Cc1ccc(Br)cc1S(=O)(=O)N(C)/N=C/c1cnn2ccc(C#N)cc12` are 620 nM, 570 nM, 180 nM, 13 nM and 700 nM.
Consider `Cc1ccc([N+](=O)[O-])cc1CN(C)/N=C/c1cnn2ccc(C#N)cc12`, for which the IC50 in experiment [1] was 79 nM; in experiment [2] it was 1900 nM; in experiment [3], 37 nM; in experiment [4], 40 nM; in experiment [5], 1700 nM.
For the molecule `CN(/N=C/c1cnn2ccc(C#N)cc12)C(=O)c1cccc([N+](=O)[O-])c1`, the IC50 amounted to 67 nM in experiment [1]; 6000 nM in experiment [2]; 16 nM in experiment [3]; 11 nM in experiment [4]; 1800 nM in experiment [5].
The corresponding values for `Cc1ccc([N+](=O)[O-])cc1S(=O)(=O)N(CCN1CCCCC1)/N=C/c1cnn2ccc(C#N)cc12` are more than 1000 nM, 490 nM, 89 nM, 140 nM and 1100 nM.
Turning to `Cc1ccc(C)c(S(=O)(=O)N(C)/N=C/c2cnn3ccc(C#N)cc23)c1`, the IC50 is more than 1000 nM in experiment [1]; 880 nM in experiment [2]; more than 1000 nM in experiment [3]; 100 nM in experiment [4]; 2100 nM in experiment [5].
For the molecule `Cc1ccc(N)cc1S(=O)(=O)N(C)/N=C/c1cnn2ccc(C#N)cc12`, the IC50 in experiment [1], in experiment [3] and in experiment [4] was more than 1000 nM in each case.
Take `Cc1ccc([N+](=O)[O-])cc1S(=O)(=O)N(Cc1ccccc1)/N=C/c1cnn2ccc(C#N)cc12`: the IC50 in experiment [1] is more than 1000 nM; in experiment [2] it was 2500 nM; in experiment [3], 32 nM; in experiment [4], 27 nM.
